Entries after “also recorded” stand apart in the source; their conditions may differ. Like-named read-outs stand apart in the source and are kept apart here.
Legend:
[1] = system: truly truncated H6:GFP: loop:s11; test: Spontaneous dark reassembly with s11; assay type: binding; details: 4 μM protein, 20 μM s11, dark
Outline: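 Truncated protein made from intact GFP carrying a sacrificial loop: loop cut by proteolysis, then strand 11 stripped off in 6M Guanidinium-HCl. Protein separated from s11 peptide by size exclusion, refolded by rapid dilution into non-denaturing buffer, then thermally relaxed. 4 µM protein mixed with 20 µM s11 peptide without irradiation. Reassembly followed over time; second-order k reported in M-1s-1.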

s10• H6:GFP: loop:s11 = test: Displacement of bound s10 by excess s11; assay type: binding; details: excess s11 added to isolated complex; data not shown
H6:GFP: loop:s11 = details: His-tag retained, cited from earlier work
H6:GFP: loop:s11•s11 = details: excess replacement peptide s11^222Q; cited from earlier work
H6:s10:loop:GFP = details: cited from earlier work
s10• H6:s10:loop:GFP = details: dark; cited from earlier work

Sequence	rate constant k of spontaneous reassembly with s11 in the dark [1]	displacement of bound s10 (s10• H6:GFP: loop:s11)	binding of s11 in the dark (H6:GFP: loop:s11; listed as native peptide)	binding of s11 in the dark (H6:GFP: loop:s11)	spontaneous off-rate of strand 11 (H6:GFP: loop:s11•s11)	reassembly with s10 in the dark (H6:s10:loop:GFP)	spontaneous off-rate of strand 10 (s10• H6:s10:loop:GFP)
HMVLLEFVTAA [s11]	1.2 × 10^0 M^−1 s^−1	able to displace the bound s10, and light accelerates this process	unable to displace the H6 slotted into this groove until it is vacated following light activation	unable to bind s11 in the dark; also recorded: does not rebind added synthetic strand 11 (s11) spontaneously in the dark	effectively zero	–	–
NHYLSTQSVLS [s10]	–	–	–	–	–	readily reassembles	very slow

Source: paper PMC5815829 (Journal of the American Chemical Society, 2017)
